In ChEMBL document CHEMBL2169757, “Discovery, synthesis, and biological evaluation of a novel group of selective inhibitors of filoviral entry” (J Med Chem, 2011):
The source made the active and inactive calls. The rule behind the calls is not given here.

Key:
Assay type in all cases: cell-based
293T [1] = experiment: Inhibition of compound-pretreated Ebolavirus GP pseudotyped in HIV virions infected in human 293T cells assessed as viral-cell entry at 60 uM after 48 hrs by luciferase gene assay relative to DMSO-treated control; set-up: scale not given: the % may be the effect or the level left; conditions: Zaire ebolavirus
Summary of the method: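 Ebola GP-pseudotyped HIV luciferase virions were mixed with compound (60 μM final) before infecting 293T cells. Medium was changed after overnight incubation, and luciferase was read from lysates at 48 h. Result is % infectivity relative to DMSO vehicle (0.1~0.2% final).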

HEK-293T [2] = experiment: Cytotoxicity against human 293T cells infected with Ebolavirus GP pseudotyped in HIV virions assessed as effect on cell growth at 60 uM
Summary of the method: (§1)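 Compounds at 60 μM final were mixed with Ebola GP-pseudotyped HIV luciferase virions and added to 293T cells. Cell morphology and growth were checked by light microscopy at 24 and 48 h post-infection. Vehicle was DMSO at 0.1~0.2% final.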

HEK-293T [3] = experiment: Cytotoxicity against human 293T cells infected with Ebolavirus GP pseudotyped in HIV virions assessed as effect on cell morphology at 60 uM; summary of the method: as §1
HeLa [4] = experiment: Inhibition of compound-pretreated VSV GP pseudotyped in HIV virions infected in human HeLa cells assessed as inhibition of viral-cell entry after 48 hrs by luciferase gene assay relative to DMSO-treated control; conditions: Vesicular stomatitis virus
293T [5] = experiment: Inhibition of compound-pretreated VSV GP pseudotyped in HIV virions infected in human 293T cells assessed as inhibition of viral-cell entry after 48 hrs by luciferase gene assay relative to DMSO-treated control; conditions: Vesicular stomatitis virus
[6] = (§2) Inhibition of compound-pretreated Ebolavirus GP pseudotyped in HIV virions infected in human HeLa cells assessed as inhibition of viral-cell entry after 48 hrs by luciferase gene assay relative to DMSO-treated control; conditions: Zaire ebolavirus
Summary of the method: (§3)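 Pseudotypes were briefly preincubated with compound at room temperature, then added to 293T or HeLa cells seeded the day before. Medium was replaced after overnight incubation, and cells were lysed at 48 h for firefly luciferase reading. Single point was 30 μM; curves spanned 3.75–120 or 3.75–60 μM. Infectivity was taken as % of DMSO control, from 3–5 independent experiments.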

HeLa [7] = experiment: as §2; conditions: Zaire ebolavirus; summary of the method: as §3
293T [8] = experiment: (§4) Inhibition of compound-pretreated Ebolavirus GP pseudotyped in HIV virions infected in human 293T cells assessed as inhibition of viral-cell entry after 48 hrs by luciferase gene assay relative to DMSO-treated control; conditions: Zaire ebolavirus; summary of the method: as §3
[9] = as §4; conditions: Zaire ebolavirus, HEK-293T; summary of the method: as §3
A549 = experiment: Inhibition of compound-pretreated Marburg GP pseudotyped in HIV virions infected in human A549 cells assessed as inhibition of viral-cell entry at 60 uM after 48 hrs by luciferase gene assay relative to DMSO-treated control; conditions: Marburgvirus
Summary of the method: (§5)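 HIV luciferase virions pseudotyped with Marburg GP (Lake Victoria) were preincubated with compound (60 μM final), then added to 293T, HeLa or A549 cells. Medium was replaced after overnight incubation, and lysates were read for luciferase at 48 h. Values are % of DMSO control, mean ± standard error of three independent experiments.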

293T [10] = experiment: Inhibition of compound-pretreated Marburg GP pseudotyped in HIV virions infected in human 293T cells assessed as inhibition of viral-cell entry at 60 uM after 48 hrs by luciferase gene assay relative to DMSO-treated control; conditions: Marburgvirus; summary of the method: as §5
HeLa [11] = experiment: Inhibition of compound-pretreated Marburg GP pseudotyped in HIV virions infected in human HeLa cells assessed as inhibition of viral-cell entry at 60 uM after 48 hrs by luciferase gene assay relative to DMSO-treated control; conditions: Marburgvirus; summary of the method: as §5
293T [12] = experiment: Inhibition of compound-pretreated VSV GP pseudotyped in HIV virions infected in human 293T cells assessed as inhibition of viral-cell entry at 120 uM after 48 hrs by luciferase gene assay relative to DMSO-treated control; conditions: Vesicular stomatitis virus
HeLa [13] = experiment: Inhibition of compound-pretreated VSV GP pseudotyped in HIV virions infected in human HeLa cells assessed as inhibition of viral-cell entry at 120 uM after 48 hrs by luciferase gene assay relative to DMSO-treated control; conditions: Vesicular stomatitis virus
HeLa [14] = experiment: Inhibition of compound-pretreated Ebolavirus GP pseudotyped in HIV virions infected in human HeLa cells assessed as inhibition of viral-cell entry at 30 uM after 48 hrs by luciferase gene assay relative to DMSO-treated control; conditions: Zaire ebolavirus; summary of the method: as §3
293T [15] = experiment: Inhibition of compound-pretreated Ebolavirus GP pseudotyped in HIV virions infected in human 293T cells assessed as inhibition of viral-cell entry at 30 uM after 48 hrs by luciferase gene assay relative to DMSO-treated control; conditions: Zaire ebolavirus; summary of the method: as §3
HEK-293T [16] = experiment: Cytotoxicity against human 293T cells infected with Ebolavirus GP pseudotyped in HIV virions assessed as cell death at 60 uM; summary of the method: as §1

## CCN(CC)CC(=O)NCc1cc(-c2ccccc2OC)no1
293T [1]
  Activity: 87%

## CCN(CC)CC(=O)NCc1cc(-c2ccc(C)cc2)no1
293T [1]
  Activity: 381%
HEK-293T [2]
  Activity: Non-toxic
HEK-293T [3]
  Activity: Non-toxic

## CCN(CC)CC(=O)NCc1cc(-c2ccc([N+](=O)[O-])cc2)no1
293T [1]
  Activity: 30%

## CCN(CC)CC(=O)NCc1cn(-c2ccc(OC)cc2)nn1
293T [1]
  Activity: 58%

## CCN(CC)CC(=O)NCc1cc(-c2cccc(OC)c2)no1
HeLa [4]
  inhibition: inactive
293T [1]
  Activity: 4%
293T [5]
  inhibition: inactive
[6]
  IC50: 10 µM
HeLa [7]
  inhibition: Dose-dependent effect
293T [8]
  inhibition: Dose-dependent effect
[9]
  IC50: 10 µM

## COc1ccc(-c2cc(CNC(=O)[C@@H](NC(=O)OCc3ccccc3)C(C)C)on2)cc1
293T [1]
  Activity: 220%

## CCN(CC)CC(=O)NCc1cc(-c2ccc(I)cc2)no1
HeLa [4]
  inhibition: inactive
A549
  inhibition: Active
293T [10]
  inhibition: Active
293T [1]
  Activity: 6%
293T [5]
  inhibition: inactive
HeLa [11]
  inhibition: Active
[6]
  IC50: 2.5 µM
HeLa [7]
  inhibition: Dose-dependent effect
293T [8]
  inhibition: Dose-dependent effect
[9]
  IC50: 2.5 µM

## CCN(CC)CC(=O)NCc1cc(-c2ccc(C(F)(F)F)cc2)no1
293T [1]
  Activity: 24%

## O=C(NCc1cc(-c2ccc(Br)cc2)no1)c1ccccc1
293T [1]
  Activity: 82%

## CCN(CC)CC(=O)NCc1cc(-c2ccc(OC)c(I)c2)no1
293T [1]
  Activity: 4%

## CCN(CC)CC(=O)NCc1cn(-c2c(Br)cc(Br)cc2Br)nn1
HeLa [4]
  inhibition: inactive
293T [1]
  Activity: 3%
293T [5]
  inhibition: inactive
[6]
  IC50: 5 µM
HeLa [7]
  inhibition: Dose-dependent effect
293T [8]
  inhibition: Dose-dependent effect
[9]
  IC50: 5 µM

## O=C1NC2(CCCC2)C(COc2ccccc2)O1 (stereo not given)
293T [12]
  inhibition: Active
HeLa [13]
  inhibition: Active

## CCN(CC)CC(=O)NCc1cn(-c2ccccc2[N+](=O)[O-])nn1
293T [1]
  Activity: 66%

## CCN(CC)CC(=O)NCc1cn(-c2ccc(Cl)cc2)nn1
293T [1]
  Activity: 105%

## COc1ccc(-c2cc(CNC(=O)[C@H](CC(=O)OCc3ccccc3)NC(=O)OC(C)(C)C)on2)cc1
293T [1]
  Activity: 118%

## CCN(CC)CC(=O)NCc1cn(-c2cccc(OC)c2)nn1
293T [1]
  Activity: 90%

## CCN(CC)CC(=O)NCc1cc(-c2ccc(OC)cc2)no1
293T [12]
  inhibition: inactive
HeLa [13]
  inhibition: inactive
A549
  inhibition: 20%
293T [10]
  inhibition: 20%
HeLa [14]
  inhibition: > 50%
293T [1]
  Activity: 56%
HeLa [11]
  inhibition: 20%
[6]
  IC50: 30 µM
HeLa [7]
  inhibition: Dose-dependent effect
293T [8]
  inhibition: Dose-dependent effect
[9]
  IC50: 30 µM
293T [15]
  inhibition: > 50%

## CCN(CC)CC(=O)NCc1cc(-c2ccc(Br)cc2)no1
293T [1]
  Activity: 30%

## CCN(CC)CC(=O)NCc1cc(-c2ccc(OC)c(OC)c2)no1
293T [1]
  Activity: 160%

## CCN(CC)CC(=O)NCc1cn(-c2ccccc2Br)nn1
293T [1]
  Activity: 19%

## CCN(CC)CC(=O)NCc1cc(-c2ccco2)no1
293T [1]
  Activity: 77%

## CCCc1cc(CNC(=O)CN(CC)CC)on1
293T [1]
  Activity: 102%

## COc1ccc(-c2cc(CNC(=O)CNC(=O)OCc3ccccc3)on2)cc1
293T [1]
  Activity: 148%

## CCN(CC)CC(=O)NCc1cc(-c2ccc(Cl)cc2)no1
293T [1]
  Activity: 17%

## COc1ccc(-c2cc(CNC(=O)[C@@H](NC(=O)OCc3ccccc3)C3CCCN3C(=O)OCc3ccccc3)on2)cc1 (stereo not given in full)
293T [1]
  Activity: 254%

## CCN(CC)CC(=O)NCc1cn(-c2c(Cl)cc(Cl)cc2Cl)nn1
293T [1]
  Activity: 33%

## CCN(CC)CC(=O)NCc1cn(-c2cccc(I)c2)nn1
293T [1]
  Activity: 111%

## CCCCCCCn1cc(CNC(=O)CN(CC)CC)nn1
293T [1]
  Activity: 60%

## O=C(CBr)NCc1cc(-c2ccc(Br)cc2)no1
HEK-293T [16]
  Activity: Toxic

## CCC(=O)NCc1cc(-c2ccc(Br)cc2)no1
293T [1]
  Activity: 99%

## COc1ccc(-c2cc(CNC(=O)[C@H](CS)NC(C)=O)on2)cc1
293T [1]
  Activity: 421%
HEK-293T [2]
  Activity: Non-toxic
HEK-293T [3]
  Activity: Non-toxic

## COc1ccc(-c2cc(CNC(=O)[C@H](Cc3ccccc3)NC(=O)OC(C)(C)C)on2)cc1
293T [1]
  Activity: 188%

## CCN(CC)CC(=O)NCc1cn(Cc2ccccc2)nn1
293T [1]
  Activity: 35%

## CCN(CC)CC(=O)NCc1cc(-c2ccc(O)cc2)no1
293T [1]
  Activity: 132%

## CCN(CC)CC(=O)NCc1cn(-c2ccc(Br)cc2)nn1
293T [1]
  Activity: 18%

## CC(C)C(=O)NCc1cc(-c2ccc(Br)cc2)no1
293T [1]
  Activity: 116%

## CCN(CC)CC(=O)NCc1cn(-c2ccccc2)nn1
293T [1]
  Activity: 46%

## CCN(CC)CC(=O)NCc1cn(-c2ccc(I)cc2)nn1
HeLa [4]
  inhibition: inactive
A549
  inhibition: > 90%
293T [10]
  inhibition: Active
293T [1]
  Activity: 4%
293T [5]
  inhibition: inactive
HeLa [11]
  inhibition: > 90%
[6]
  IC50: 5 µM
HeLa [7]
  inhibition: Dose-dependent effect
293T [8]
  inhibition: Dose-dependent effect
[9]
  IC50: 5 µM

## CCN(CC)CC(=O)NCc1cn(-c2ccc(OC)cc2[N+](=O)[O-])nn1
293T [1]
  Activity: 92%

## COc1ccc(-c2cc(CNC(=O)OCC(C)C)on2)cc1
293T [1]
  Activity: 118%

## COc1ccc(-c2cc(CNC(=O)CBr)on2)cc1
293T [1]
  Activity: 121%

## CCN(CC)CC(=O)NCc1cc(-c2ccccc2)no1
293T [1]
  Activity: 181%

## CC(=O)NCc1cc(-c2ccc(Br)cc2)no1
293T [1]
  Activity: 105%
HEK-293T [2]
  Activity: Non-toxic
HEK-293T [3]
  Activity: Non-toxic

## COc1ccc(-c2cc(CNC(=O)[C@@H](N)Cc3ccccc3)on2)cc1
293T [1]
  Activity: 106%

## CCN(CC)CC(=O)NCc1cc(-c2c(C)cccc2C)no1
293T [1]
  Activity: 59%

## CCN(CC)CC(=O)NCc1cc(-c2c(F)c(F)c(F)c(F)c2F)no1
293T [1]
  Activity: 52%

## CCN(CC)CC(=O)NCc1cc(-c2cccc([N+](=O)[O-])c2)no1
293T [1]
  Activity: 37%
